Here are results for two substances from paper PMC3621710 (Bioconjugate chemistry, 2009).

Square brackets hold non-standard residues; d marks the D form. Ends that are not written are not given here.

For assay [1], the target named is MC1 receptor (B16/F1 melanoma cells) (Mus musculus, UniProt Q01727). The conditions noted are these: read-out: MC1 receptor binding affinity; cited from earlier work.
Assay [2] deals with B16/F1 melanoma cells. The assay can be described thus: Clonogenic cytotoxicity. The conditions noted are these: 0.1 μM peptide, 3 h incubation at 37 °C, colonies over 6 days. Type of assay: cell-based, murine. Put shortly: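 B16/F1 cells seeded at 200 cells/well and held overnight at 37 °C. After a wash with RPMI 1640, cells were exposed for 3 h at 37 °C to 0.1 μM test peptide in medium; controls received medium only. After two PBS washes, colonies grew for 6 days with medium changed every other day. Cells were fixed in methanol:glacial acetic acid (3:1) and hematoxylin-stained; colonies >50 cells scored as survivors. Survival normalized to untreated (100%); unpaired Student's t-test.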

MC1 receptor (B16/F1 melanoma cells), sequence (Q01727 whole entry): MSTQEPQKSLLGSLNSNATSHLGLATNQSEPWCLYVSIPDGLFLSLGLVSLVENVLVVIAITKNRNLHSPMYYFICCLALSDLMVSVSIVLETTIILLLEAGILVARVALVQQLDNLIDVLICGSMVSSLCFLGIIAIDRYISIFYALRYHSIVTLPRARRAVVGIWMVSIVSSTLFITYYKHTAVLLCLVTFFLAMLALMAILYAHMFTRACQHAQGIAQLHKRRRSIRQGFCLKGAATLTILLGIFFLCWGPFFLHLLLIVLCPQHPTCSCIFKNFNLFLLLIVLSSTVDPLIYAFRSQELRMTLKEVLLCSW

Consider “[Cys^3,4,10, D-Phe^7, Arg^11]α-MSH3-13 (CCEH[dF]RWCRPV; not fully specified (C-terminus); ends and bridges not checked) [(Arg^11)CCMSH]”, for which, in assay [1], the IC50 is 1.7 nM.
Regarding “[Cys^3,4,10, D-Phe^7, Arg^11]α-MSH3-13 [(Arg^11)CCMSH]”, the “decrease in clonogenic survival compared to untreated group” value in assay [2] was determined as 11%.
